Bioassay records as filed in PubChem.
EBNA-1 inhibitor: blocks EBNA-1 binding to DNA; EBNA-1 DNA binding, fluorescence polarization; inhibition, % at 14.8 µM; 0.34% of 300,000 active; AID 1950; in the data active means inhibition above about 28%
ZTA DNA inh: counter-screen for EBNA-1 inhibitors: inhibitors of Epstein-Barr virus ZTA; P03206; ZTA-DNA binding, fluorescence polarization; inhibition, % at 11 µM; 0.15% of 320,000 active; AID 2234; in the data active means inhibition above about 33%
Target sequence (P03206 whole entry, looked up): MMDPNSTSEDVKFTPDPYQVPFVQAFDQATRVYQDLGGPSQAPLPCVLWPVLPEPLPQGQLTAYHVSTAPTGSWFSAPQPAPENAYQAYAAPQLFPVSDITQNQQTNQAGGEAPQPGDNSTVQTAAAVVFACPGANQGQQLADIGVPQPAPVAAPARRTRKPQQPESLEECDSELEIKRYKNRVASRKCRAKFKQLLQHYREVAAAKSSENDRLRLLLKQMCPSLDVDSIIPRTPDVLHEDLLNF
NS3 helicase inh: HCV NS3 helicase inhibition | NS3 helicase DNA unwinding, Cy5 molecular beacon fluorescence | inhibition, % at 10.9 µM | 0.56% of 290,000 active;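 active means inhibition above the mean of all tested compounds plus 3 SD, set per campaign, cut at about 35% in these data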;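 further: 0% = DMSO wells and 100% = thioflavine S control wells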
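Compound dosing – single dose, 10.9 µM nominal final, DMSO 0.8% final · System – NS3 helicase fragment of HCV · Buffer or medium – MOPS pH 6.5, MgCl2, DTT, Tween20, BSA · Signal – Cy5 beacon fluorescence read at start and 1 h · Also added – annealed dual-labelled DNA beacon duplex, ATP-started · Schedule – 1 h at 25 °C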
core dimer inh: HCV core protein dimerization inhibition | TR-FRET GST/Flag-core106 dimerization, 1536-well | inhibition, % at 5 µM | 0.33% of 300,000 active;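 active means inhibition above the mean of all tested compounds plus 3 SD, set per screening campaign, cut at about 45% in these data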
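System: GST-tagged and Flag-tagged HCV core protein residues 1-106 / Input: core106 proteins, GST 13.5 nM and Flag 17 nM / Buffer or medium: KF-containing HEPES buffer, pH 7.45, DTT, CHAPS, BSA / Probe or stimulus: Eu-anti-GST and XL665-anti-Flag labelled anti-tag antibodies / Schedule: 4 h, 22.5 °C incubation / Technique: TR-FRET 671 and 617 nm emission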
PfM18AAP inh: blocks P. falciparum M18 aspartyl aminopeptidase; recombinant PfM18AAP, H-Glu-NHMec fluorogenic cleavage; inhibition, % at 7.35 µM; 1.2% of 290,000 active; AID 1822;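 active means inhibition above the campaign mean inhibition over all tested compounds plus 3 SD, cut at about 28% in these data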;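 further: 0% = plate median of test compound wells and 100% = 2 mM ZnCl2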
ALR inh: human ALR oxidase inhibition via reduced H2O2. P55789. inhibition, % (concentration not given with the values). purified ALR, DTT oxidation, H2O2 HRP-luminol luminescence. AID 485317. 3.8% of 290,000 active;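 active means mean replicate inhibition above about 79%, with every replicate also reaching it, limit read from the data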
Target sequence (P55789 whole entry, looked up): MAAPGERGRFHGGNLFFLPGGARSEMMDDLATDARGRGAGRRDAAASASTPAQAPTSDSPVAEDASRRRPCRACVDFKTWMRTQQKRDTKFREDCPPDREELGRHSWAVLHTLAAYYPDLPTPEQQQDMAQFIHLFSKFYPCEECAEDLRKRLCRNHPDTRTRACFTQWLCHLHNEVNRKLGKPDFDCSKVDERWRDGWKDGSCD
* marks the source's active call; other numbers are inactive results; x = not tested or not shown. Compounds with a hit are over-represented: about 5.2% of the library has one in this group of screens.

SMILES | EBNA-1 inhibitor | ZTA DNA inh | NS3 helicase inh | core dimer inh | PfM18AAP inh | ALR inh
C/C(=N\Nc1ccccn1)c1ccc(Br)s1 | 1 | 1 | x | -4 | x | 99*
CCOC(=O)Cn1c(-c2ccccn2)nc2ccccc21 | -1 | 0 | -1 | -1 | -8 | 0
CC(=O)Nc1ccc(SCCN2CC[C@@H](C)CCC2=O)cc1 | x | -3 | x | x | x | 99*
CC(C)c1ccc(NC(=O)c2ccccc2NC(=O)C2CC=CCC2C(=O)O)cc1 (stereo not given) | x | x | 13 | x | 0 | 13
CC(=O)n1nc(-c2ccccc2)nc1NCc1ccc(N(C)C)cc1 | -3 | -14 | 0 | -7 | 5 | 4
COc1ccccc1N1CCN(S(=O)(=O)c2cccc(F)c2)CC1 | -9 | -7 | -7 | 0 | -7 | 97*
COc1cc(/C=N/Nc2nc(=O)[nH]nc2C)ccc1O | -17 | -5 | -4 | -5 | -1 | 100*
O=C(CSc1cccc2cccnc12)N/N=C/c1cccc(O)c1 | 3 | 5 | 1 | 13 | 11 | 34
COc1cccc2[nH]c3ccccc3c(=O)c12 | 9 | -10 | 2 | 4 | 5 | -18
C/C(=N/Nc1ccnc2cc(Cl)ccc12)c1ccc(N)cc1 | -3 | 2 | x | 0 | x | 98*
CCN(c1ccc(C)c(C)c1)S(=O)(=O)c1ccc2c(c1)CCN2C(=O)CCC(=O)O | 9 | -8 | 9 | 1 | 3 | 99*
COc1cc(/C(C)=N/N2CCN(c3ccccc3OC)CC2)ccc1O | 1 | 6 | 3 | 7 | 15 | 99*
Cn1ncc(N=Cc2c(O)ccc3ccccc23)c1C(=O)N1CCOCC1 | 2 | -3 | -4 | -9 | 2 | -9
O=[N+]([O-])c1cc([N+](=O)[O-])c(Oc2cc(Cl)ccc2Cl)cc1NC1CCCCCCC1 | 1 | 6 | 34 | 9 | -8 | -1
O=C(COc1ccc(-c2ccccc2)cc1)NNC(=O)Nc1ccc(F)cc1F | 2 | 6 | -1 | 13 | -11 | -3
COc1cc([N+](=O)[O-])ccc1NC(=O)N1CCCCCC1 | 8 | 12 | 5 | 1 | -6 | -4
COc1cc([C@H]2Oc3cc([C@H]4Oc5cc(O)cc(O)c5C(=O)[C@@H]4O)ccc3O[C@@H]2CO)ccc1O | -3 | 2 | -2 | -5 | 19 | 99*
CCN(CCCNC(=O)CCc1nc(-c2ccc(OC)cc2)no1)c1cccc(C)c1 | 7 | -1 | -8 | -10 | 32* | 87*
CSc1ccc(-c2nc(CSCC(=O)N3CCOCC3)c(C)o2)cc1 | 7 | 3 | 1 | 1 | 1 | 98*
CCCCn1c(N)c(N(CCC)C(=O)C2CCCC2)c(=O)[nH]c1=O | x | 3 | x | x | x | x
N#CCCn1cc(C(CC(=O)c2ccc(Br)cc2)C(=O)O)c2ccccc21 (stereo not given) | 8 | 13 | 14 | 5 | -3 | 91*
COc1ccc(-c2csc(C3=C(O)CN(CCCN4CCCC4=O)C3=N)n2)cc1OC | -8 | -7 | -13 | -8 | 1 | 96*
N#Cc1c2n(c3c(=S)nc[nH]c13)CCCCC2 | 1 | 10 | 2 | 0 | -12 | 93*
CCN(CC)CCNC(=S)Nc1ccc2nc(N3CCCC3)cc(C)c2c1 | -12 | -20 | -1 | 0 | -16 | 99*
CCOc1ccc(-c2nc(=S)[nH][nH]2)cc1 | 6 | 7 | 9 | -1 | 21 | x
SMILES | EBNA-1 inhibitor | ZTA DNA inh | NS3 helicase inh | core dimer inh | PfM18AAP inh | ALR inh
O=C(O)c1cccc(Cn2c(Cl)c(/C=N/NC(=O)c3ccccc3Cl)sc2=O)c1 | -3 | 13 | 4 | -1 | -25 | 28
CCn1c(SCC(=O)Nc2ccccc2OC)nc(O)cc1=O | 2 | -1 | 3 | 4 | 2 | 98*
COCC(=O)Nc1ccc(N(C)C)cc1 | 2 | 5 | 2 | -8 | 1 | x
CCN(CC)c1ccc(/C=N/NC(=O)CNC(=O)c2ccccn2)cc1 | 8 | -9 | 11 | 6 | 21 | 95*
C=CC[n+]1ccn(-c2nc3ccccc3nc2[N-]S(=O)(=O)c2cccs2)c1 | 13 | 9 | 33 | 9 | 16 | 95*
COc1ccccc1NC(=O)CCS(=O)(=O)c1cc2c(cc1Cl)NC(=O)CO2 | 1 | 12 | 13 | 0 | 2 | -7
CC1CC(Nc2ccccc2)c2ccccc2N1C(=O)c1cccnc1 (stereo not given) | -13 | -9 | -1 | -17 | 0 | 100*
Cc1cc(C(=O)Nc2ncn(Cc3ccc(F)cc3)n2)ccc1[N+](=O)[O-] | -3 | -12 | -6 | -1 | 31* | 1
COc1cc(/C=N/NC(=O)c2nnn(-c3nonc3N)c2C(C)C)ccc1O | -13 | -2 | -10 | -2 | 7 | 99*
CCN1CCN(C(=O)CCc2nnc3ccc(N4CCN(c5cccc(OC)c5)CC4)nn23)CC1 | -14 | -6 | -10 | 9 | 5 | 99*
O=C(O)COc1ccccc1/C=C1\SC(=O)N(Cc2ccc(F)cc2)C1=O | -6 | 17 | 21 | 11 | 12 | 98*
COC(C(=O)Nc1c(F)cccc1F)c1ccccc1 (stereo not given) | -4 | -2 | 7 | -3 | -3 | -2
O=C(C#Cc1ccccc1)Nc1ccc(F)cc1 | 4 | 1 | -11 | 4 | 10 | 97*
CCN(CCCNC(=O)CN(C)S(=O)(=O)c1cccc2nsnc12)c1ccccc1 | 11 | -3 | -4 | 1 | 14 | 95*
Oc1cccc(-c2nc3ccccc3s2)c1 | -2 | -22 | -4 | -5 | 5 | 4
CN(C)c1ccc(-c2nc3cc(N)ccc3o2)cc1 | x | x | -13 | x | 8 | 99*
c1ccc2c(Nc3ccc4c(c3)OCCO4)c3c(nc2c1)CCC3 | -12 | -12 | -18 | -7 | 14 | 80*
Cc1ccc(NC(=S)NNC(=O)c2cn(C)nc2C)cc1 | -6 | -7 | -4 | -3 | 18 | 97*
Nc1ccc2nc(C3CCCCC3)[nH]c2c1 | 2 | -27 | -15 | -8 | 0 | 99*
Cc1ccc(C2=NC(C)(C)N=C2SCC(=O)Nc2ccc(Cl)cc2)cc1 | 10 | 13 | -12 | -7 | 15 | x
Cc1ccc(-c2cc(-c3ccccc3)nc(N/N=C/c3cccnc3)n2)cc1 | 0 | 1 | -7 | 11 | -11 | 0
C=CCOC(=O)Nc1ccc(Cl)cc1NC(=O)OCC=C | -3 | 24 | 2 | 0 | 3 | -10
Cc1ccc(C2=NC3(CCCC3)N=C2SCC(=O)Nc2ccc3c(c2)OCCO3)cc1 | 6 | 1 | -10 | 6 | 4 | 99*
Cn1c(CNc2ccc(O)cc2)nc2ccccc21 | 3 | 5 | -3 | -19 | 16 | 99*
